Screening results (PubChem BioAssay)
Shown are actives, neighbours in structure and some others; about 3.8% of the full set was active somewhere.
Beta2AR agonist: beta2AR agonists driving receptor internalization, primary screen, cell-based, FAP fluorogen, flow cytometry. hit rate 0.43% among 340,000. Am2.2-beta2AR cells. response, % (no concentration beside the values). Beta-2 adrenergic receptor (Homo sapiens), P07550. AID 504454, 2011;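 active = response above a set limit, near 3 SD of response in nonfluorescent compounds, cut at about 42% in these data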
Target sequence (P07550 whole entry, looked up): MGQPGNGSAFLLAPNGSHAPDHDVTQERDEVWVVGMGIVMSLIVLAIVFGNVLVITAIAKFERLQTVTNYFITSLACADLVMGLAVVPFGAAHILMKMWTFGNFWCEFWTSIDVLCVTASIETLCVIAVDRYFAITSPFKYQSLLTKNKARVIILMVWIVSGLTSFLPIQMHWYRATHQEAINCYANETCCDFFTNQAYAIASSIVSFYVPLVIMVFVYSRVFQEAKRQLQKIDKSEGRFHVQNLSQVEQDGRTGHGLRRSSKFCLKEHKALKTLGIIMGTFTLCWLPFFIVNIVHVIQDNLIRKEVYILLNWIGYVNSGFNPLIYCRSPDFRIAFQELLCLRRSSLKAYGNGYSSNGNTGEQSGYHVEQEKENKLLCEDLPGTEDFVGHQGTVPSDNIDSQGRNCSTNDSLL
T cell modulator: modulators of CD8 T cell-vesicle binding, primary screen, mouse 2C CD8+ T cells, flow cytometry; 2C CD8+ T cell-vesicle binding; active compounds read low; response (vesicle binding), % at 7 µM; hit rate 0.068% among 330,000;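 active = response, share of CD8 T cells binding vesicles, and their 90th percentile fluorescence all below set limits, cut at about 80% in these data, passing the limit was not always enough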;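 also: values below 100% mean blocked vesicle binding to the CD8+ T cells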
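System: murine 2C transgenic CD8+ T lymphocytes; also added: QL9-loaded Drosophila micro-vesicles; times: binding 1.5 h at 37 °C; measured by: flow cytometry, PE anti-B7-1 (FL2) versus Alexa647 anti-CD8 (FL8), PFA-fixed; control set: Peptide-free naked vesicles (low) and QL9 vesicles with 0.7% DMSO vehicle (high)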
rCAG RNA binder: binders of r(CAG) RNA repeats, primary screen, biochemical, fluorescence; hit rate 1.3% among 370,000; r(CAG) RNA repeat, TO-PRO-1 dye displacement fluorescence; AID 651821, 2012; inhibition, % at 3 µM;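 active = inhibition above the plate cutoff, the mean of all test compounds on that plate plus 3 SD, cut at about 35% in these data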;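 also: 0% = DMSO alone and 100% = 100 µM mitoxantrone as full dye displacement; higher means more dye released from RNA so lower well fluorescence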
MPTP inh: mitochondrial permeability transition pore inhibitors, primary screen, biochemical, isolated mouse mitochondria, absorbance | Ca2+ swelling absorbance, 30 min | inhibition, % at 10 µM | hit rate 1.4% among 360,000;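 active = inhibition of 50% or more, scaled per plate between neutral and stimulator controls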;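 also: 0% = DMSO wells given calcium and 100% = 1 mM EGTA wells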
Exocytosis inh: LAMP-1 surface exposure blockers, TALL-104 cells – cell-based, flow cytometry, MLPCN library, primary screen. inhibition, % at 10 µM. hit rate 0.66% among 360,000. AID 651702, 2012. TALL-104 LAMP-1 surface exposure; cells stimulated with thapsigargin and PMA;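 active = inhibition above about 55%, limit read from the data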
V-ATPase pH: regulators of yeast V-ATPase proton pumping, primary screen, pHLuorin cytosolic pH fluorescence. S. cerevisiae. response, % at 10 µM. hit rate 0.37% among 350,000; in the data active = response mostly above about 7.3%, no sharp cut-off; inactive = mostly below about 5.4%; also: actives read high
rCAG bind conf: small molecules binding CAG repeat RNA – biochemical, fluorescence, confirmation | r(CAG) RNA repeat, TO-PRO-1 dye displacement fluorescence | shares compounds with rCAG RNA binder | AID 652065, 2013 | inhibition, % at 3 µM | hit rate 70% among 4,300;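 active = inhibition above a per-plate cutoff, the mean inhibition of sample wells plus 3 SD, cut at about 35% in these data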;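 also: loss of TO-PRO-1 fluorescence as compound displaces dye from 1x1 AA loop RNA; 0% = DMSO only wells and 100% = 100 µM mitoxantrone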
DNA CAG counter: displacement of TO-PRO-1 from CAG DNA duplex, counter-screen for rCAG RNA repeat binder project, biochemical, fluorescence, TO-PRO-1 dye, d(CAG) DNA oligo. shares compounds with rCAG RNA binder. d(CAG) DNA oligo TO-PRO-1 dye displacement. inhibition, % at 3 µM. hit rate 94% among 4,300;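 active = inhibition above its plate's cutoff, the mean test-well inhibition plus 3 SD, cut at about 4.8% in these data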;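 also: 0% = DNA dye mix with DMSO and 100% = 100 µM mitoxantrone; hits displace the dye from DNA and so lower well fluorescence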
dCAG dye DR: inhibitors of DNA CAG/GTC TO-PRO-1 complex, dose response, counter-screen for rCAG RNA repeat binder project, biochemical, fluorescence, TO-PRO-1 dye | AID 686960, 2013 | DNA CAG/GTC duplex TO-PRO-1 dye displacement fluorescence | IC50, µM | shares compounds with rCAG RNA binder | hit rate 20% among 250; in the data active = IC50 below about 10 µM
* marks the source's active call; other numbers are inactive results; . = no result given.

SMILES	Beta2AR agonist	T cell modulator	rCAG RNA binder	MPTP inh	Exocytosis inh	V-ATPase pH	rCAG bind conf	DNA CAG counter	others
Cc1nc2c(C(=O)NCCc3ccccc3)c[nH]n2c(=O)c1Cl	4.1	443.7	63.8*	0.0	-0.2	-1.5	54.1*	12.8*
O=c1nc(Nc2ccccc2)oc2ccccc12	-6.6	538.7	1.7	1.8	-5.2	-2.1	.	.
COc1ccc(NC(=O)CSCc2ccc(C#N)cc2)c(OC)c1	7.3	84.4	-5.0	-0.5	-12.7	-1.0	.	.
Cc1nc2ccc(S(=O)(=O)Nc3ccc(-c4nc5cccnc5s4)cc3)cc2s1	-14.5	214.9	53.0*	1.2	-1.0	3.8	41.8*	12.4*
Cc1ccc(NC(=O)C2CCN(c3nnc(-n4cccc4)s3)CC2)c(C)c1	.	.	9.1	.	.	.	.	.
O=S(=O)(/N=C(\Sc1ccccc1)c1ccccc1)c1ccc(Cl)cc1	13.3	230.6	3.8	-4.5	13.1	-0.7	.	.
CC(=O)c1cc(-c2cc3ccccc3o2)c(=O)n2c1CCC2	.	.	7.3	.	.	.	.	.
CCN(CC1CCCN(CCc2cccc(OC)c2)C1)C(=O)C=C(C)C (stereo not drawn)	0.7	159.3	-4.5	0.1	21.8	-2.2	.	.
COc1ccc(S(=O)(=O)/N=C2/NC(=O)/C(=C\c3ccco3)S2)cc1	-6.7	0.0	64.9*	4.2	3.7	-2.5	44.4*	12.3*
CC(C)N1CCCCC(NC(=O)c2ccc(F)cc2)C1=O (stereo not drawn)	.	.	-0.7	.	.	.	.	.
N#CC(=C(O)CN1CCN(c2ccccc2F)CC1)c1nc(-c2ccccc2)cs1	10.3	.	51.0*	9.1	0.4	-3.5	50.7*	17.8*
COc1ccc(C(=O)OCCN(C)C2CN(Cc3cn(Cc4cccc(F)c4)nn3)S(=O)(=O)C2)cc1OC (stereo not drawn)	.	.	2.1	.	.	.	.	.
COc1cc(/C=N/NC(=O)[C@H](Cc2c[nH]c3ccccc23)NC(=O)OCC(C)C)cc([N+](=O)[O-])c1O	4.8	349.0	70.2*	1.9	6.4	1.8	48.0*	16.9*
COC(=O)[C@]12C[C@H](CC(=O)N3CCOCC3)C(=O)N(Cc3ccccc3)C1=C[C@H](C(C)(C)C)O[C@@H]2C	.	.	-0.3	.	.	.	.	.
O=C(O)C1=C2C(=O)Nc3cccc(c32)C2(C1)C(=O)Nc1ccccc12 (stereo not drawn)	.	.	39.2*	1.3	-2.1	-1.8	58.8*	21.5*
Cc1nc(C)c(-c2csc(Nc3ccc(O)c(C(=O)O)c3)n2)s1	-0.8	181.9	34.7*	0.5	5.7	-0.6	28.8	6.2*
O=C(NC1CC1)C1Nc2ccc(OC(F)(F)F)cc2C2C=CCC12 (stereo not drawn)	-0.4	535.6	42.5*	-0.1	-0.4	-1.5	1.6	-0.4
CC(=O)N(C)C[C@@H]1OCc2ccccc2-c2c(n(C)c3ccccc23)C(=O)N([C@@H](C)CO)C[C@@H]1C	.	.	3.2	.	.	.	.	.
Cc1noc(NS(=O)(=O)c2ccc(NC(=O)c3cc(-c4ccccc4Cl)nc4ccccc34)cc2)c1C	-15.7	479.6	83.3*	0.5	0.0	1.4	75.1*	34.2*	dCAG dye DR=8.53*
COc1ccc(C(=O)Nc2ccc(S(=O)(=O)Nc3cnc4ccccc4n3)cc2)cc1	1.8	226.2	45.9*	0.1	0.5	7.4	27.7	5.7*
COc1cc(/C=C(\C#N)C(=O)Nc2cccc(C(=O)O)c2)ccc1OCc1ccc(C)cc1	8.9	361.3	4.1	-1.1	10.0	1.0	.	.
O=C(/C=C/c1ccccc1O)c1ccco1	25.5	242.1	0.4	-0.7	-10.1	-3.4	.	.
O=C(N=Nc1c(O)[nH]c2ccccc12)c1ccccc1NS(=O)(=O)c1cccs1	-3.6	339.9	64.8*	-0.2	-6.1	6.4	41.1*	15.2*
CO[C@H]1/C=C/O[C@@]2(C)Oc3c(C)c(O)c4c(O)c(c(C=NN5CCN(C)CC5)c(O)c4c3C2=O)NC(=O)/C(C)=C\C=C\[C@H](C)[C@H](O)[C@@H](C)[C@@H](O)[C@@H](C)[C@H](OC(C)=O)[C@@H]1C	0.0	617.2	82.6*	3.0	-4.5	-0.7	73.8*	43.9*
O=S(=O)(CC1NCc2ccccc21)NCc1ccc(F)cc1 (stereo not drawn)	.	.	6.8	.	.	.	.	.
SMILES	Beta2AR agonist	T cell modulator	rCAG RNA binder	MPTP inh	Exocytosis inh	V-ATPase pH	rCAG bind conf	DNA CAG counter	others
COC(=O)CSc1nnc(-c2ccc(NS(=O)(=O)c3ccc(Cl)s3)cc2)o1	.	.	38.5*	.	.	.	28.9	5.8*
O=C(CSc1nc2ccccc2s1)Nc1cc(S(=O)(=O)N2CCOCC2)ccc1O	-2.5	254.8	48.8*	23.5	-2.0	-0.4	39.7*	15.9*
O=C(CNc1nnnn1-c1ccccc1)N1CCCC1	.	.	-1.2	.	.	.	.	.
CCN(CC)C(=O)c1oc(=O)c2ccccc2c1-c1ccc(C)cc1	.	.	2.4	.	.	.	.	.
O=C(NC1CCC1)c1ccc(C#Cc2cccc(F)c2)nc1	.	.	1.4	.	.	.	.	.
Cc1cc(Cl)nc(Cl)c1C(=O)NCCc1ccccc1	-9.3	198.0	0.0	-0.8	-6.9	2.8	.	.
COC(=O)c1sc(NC(=O)C2CCCCC2C(=O)O)c(C(=O)OC)c1C (stereo not drawn)	7.5	272.1	39.2*	-10.4	-1.4	-2.9	44.1*	9.0*
Cc1nn(-c2cccc(C(F)(F)F)c2)c(Cl)c1/C=N/Nc1cccc(C(=O)O)c1	11.3	294.9	44.0*	-0.1	-0.1	4.0	57.2*	19.2*
N#C/C(=C\c1ccc(OCc2ccc(C(=O)O)cc2)cc1)C(=O)NCc1ccccc1	-7.4	205.1	41.0*	-0.7	3.9	-0.9	29.6	5.9*
COc1ccc(CC(N)c2csc(NC(=O)Nc3ccc(F)cc3)n2)cc1 (stereo not drawn)	.	.	42.6*	14.4	7.0	.	21.2	9.5*
COc1ccc2c(c1)C(C)=CC(C)(C)N2S(=O)(=O)c1ccc(NC(C)=O)cc1	22.6	165.8	-5.4	-1.9	52.5	0.1	.	.
Cc1ccc(NC(=O)CN2C(=O)S/C(=C/c3ccc(O)c([N+](=O)[O-])c3)C2=O)cc1C	2.3	.	93.7*	1.0	2.3	3.8	79.7*	46.1*
O=C(N/N=C/c1sc(N2CCOCC2)nc1-c1ccccc1)c1ccccc1Cl	-1.5	335.4	-2.3	-1.5	7.4	-1.0	.	.
